Source: PubChem BioAssay
AP ELISA ortho: alternative complement pathway inhibitors, primary screen, biochemical, ELISA, human serum, orthogonally pooled compounds; LPS-coated ELISA, C3 deposition; tested in compound mixtures; inhibition, % at 5 µM; actives 0.08% (n = 62,000); AID 1235, 2008;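 active = inhibition above 30% in each of the two pooled mixtures holding the compound, so the lower value exceeds 30%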
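Test system – human serum alternative complement pathway, C3 deposition on LPS-coated wells · Buffer or medium – diluted human serum in Mg2+-EGTA GVB++ · Compound dosing – 5 µM each compound, pools of ten, 50 µM per pool · Schedule – 1 h serum-compound exposure at 37 °C · Measured by – Anti-C3 ELISA, OD 450 nm · Read-out basis – percent inhibition of C3 deposition onto LPS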
Ecoli tolC: growth inhibitors of E. coli tolC mutant, primary screen, strain BW25113 ΔtolC::kan, 384-well | OD615 | growth inhibition, % at 10 µM (by protocol) | actives 2.2% (n = 65,000);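 active = growth inhibition at or above a cutoff equal to the mean over every tested compound plus 3 SD, cut at about 60% in these data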;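 also: growth measured after 20 h incubation at 37 °C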
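Material: E. coli BW25113 ΔtolC::kan, tolC deletion mutant strain. Measure: percent growth inhibition. Schedule: 37 °C, 20 h exposure. Doses: single-point testing at 10 µM. Signal: A615 absorbance measurement. Buffer or medium: kanamycin-containing LB broth (50 µg/mL).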
WNV protease inh: inhibitors of WNV NS2B-NS3 protease, primary screen, biochemical, fluorogenic substrate; AID 577, 2007; z-score (concentration not given with the values); actives 0.18% (n = 65,000); fluorogenic substrate Ex360/Em465; active compounds read low; in the data active = z-score below about -3
E coli WT exp: growth inhibitors of wild-type E. coli, primary screen, strain BW25113, expanded library, OD600. actives 0.15% (n = 98,000). growth inhibition, % at 100 µM. AID 710, 2007. OD600 absorbance;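 active = growth inhibition above about 50% at one test dose, limit read from the data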;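 also: growth measured after 20 h incubation at 37 °C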
M1 antagonist: antagonists of rat M1 muscarinic receptor | Muscarinic acetylcholine receptor M1 (Rattus norvegicus), P08482 | actives 3.4% (n = 64,000) | B-score at 10 µM | CHO-M1 cells, Fluo-4 calcium, ACh EC80 antagonist mode; active compounds read low;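 active = calcium fluorescence response, raw or row-and-column corrected B-score, differing from the plate sample mean either way at a set confidence level, mostly lower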
M1 ag: M1 muscarinic receptor agonists, primary screen, CHO-M1 cells, Fluo-4 calcium, agonist mode; Fluo-4 calcium fluorescence; active compounds read high; B-score at 10 µM; actives 3% (n = 64,000);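 active = fluorescence rise, raw or as B-score row- and column-corrected plate score, outside the 99.7% band of its plate's samples, either direction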
M1 agonist conf: rat M1 muscarinic receptor agonists, confirmation, CHO-M1 cells, Fluo-4 calcium, duplicate retest; actives 19% (n = 1,700); shares compounds with M1 ag; fluorescence change (max-min) at 10 µM; Fluo-4 calcium fluorescence, agonist mode; actives lie on both sides;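 active = fluorescence change differs from the solvent-only DMSO control mean at a set confidence level in both duplicate runs; inconclusive = differs from solvent-only control mean in just one of two runs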;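 also: an EC20 dose of acetylcholine follows compound addition during the same imaging run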
M4 agonist ctr: agonist activity at rat M4 receptor, confirmation, counter-screen for M1 allosteric modulator project, cell-based, agonist mode. shares compounds with M1 ag. CHO M4/Gqi5 cells, Fluo-4 calcium fluorescence; actives lie on both sides. fluorescence change (max-min) at 10 µM. actives 9% (n = 1,700). AID 1741, 2009;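 active = fluorescence change differing from the plate's solvent-only control wells at 99.7% confidence in both duplicates, whether higher or lower; inconclusive = differs from solvent controls in only one of two duplicates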
Target sequence (P08485 whole entry, looked up): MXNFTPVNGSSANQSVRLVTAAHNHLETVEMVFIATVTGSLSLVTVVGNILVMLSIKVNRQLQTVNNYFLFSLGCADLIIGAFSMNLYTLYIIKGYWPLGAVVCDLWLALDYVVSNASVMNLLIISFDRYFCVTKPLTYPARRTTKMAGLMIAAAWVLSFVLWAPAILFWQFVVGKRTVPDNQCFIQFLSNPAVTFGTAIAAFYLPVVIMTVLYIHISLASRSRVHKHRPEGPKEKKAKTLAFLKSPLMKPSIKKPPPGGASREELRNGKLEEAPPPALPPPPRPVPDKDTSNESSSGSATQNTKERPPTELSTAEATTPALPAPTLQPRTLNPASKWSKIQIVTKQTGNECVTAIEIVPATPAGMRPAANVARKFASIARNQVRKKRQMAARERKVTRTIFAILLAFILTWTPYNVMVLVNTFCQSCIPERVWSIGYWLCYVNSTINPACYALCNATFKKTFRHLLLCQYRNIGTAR
Numbers stand for hits; n = inactive; u = inconclusive; x = no result shown. Only some compounds are listed: those with a hit (about 5.2% of all), similar ones and a draw of the others.

SMILES	AP ELISA ortho	Ecoli tolC	WNV protease inh	E coli WT exp	M1 antagonist	M1 ag	M1 agonist conf	M4 agonist ctr
COc1ccc(CCNC(=O)CSc2nnc(CNc3ccc(Cl)cc3)o2)cc1OC	n	n	n	n	n	-2.2	n	n
CON(C)c1nc(OCCNC(=O)OCc2ccc(Cl)cc2Cl)nc(N(C)C)n1	n	n	n	n	n	n	x	x
CCOC(=O)C1C(=O)CC(C)(O)C(C(=O)OCC)C1/C=C/c1ccccc1 (stereo not given)	n	n	n	n	n	2.9	n	n
CCCn1nnnc1SCC(=O)NCc1ccc2c(c1)OCO2	n	n	n	n	n	3.03	n	n
CCCCOC(=O)Nc1ccccc1C(N)=O	n	n	n	n	n	n	x	x
CC(=O)c1ccc(Cc2cnc(N)s2)cc1	n	n	n	n	n	2.9	n	n
Cc1cccc(C)c1OCC(=O)Nc1cccc(NC(=O)c2ccco2)c1	n	n	n	n	n	n	x	x
Cc1occc1C(=O)NCc1ccccn1	n	n	n	n	n	2.2	n	n
Cc1sc2nc(C(C)C)nc(SCC(=O)NCc3ccco3)c2c1C	n	n	n	n	n	n	x	x
CCOc1cc(NC(=O)c2cnccn2)c(OCC)cc1NC(=O)c1ccc(OC)cc1	n	n	n	x	n	n	x	x
COc1ccc(NC(=O)c2cccc(N3C(=O)NC4CC3(C)Oc3ccccc34)c2)cc1 (stereo not given)	x	x	x	n	x	x	x	x
CC(C)Cn1c2c(c(O)c(C(=O)Nc3ccc(F)cc3)c1=O)CCCC2	n	n	n	n	n	3	u	n
CCOC(=O)c1coc(CNC(=O)c2c(C)oc3c2CCCC3)c1	n	n	n	n	n	14.6	u	n
O=C(CSc1nnc(Cc2cccs2)n1C1CCCCC1)N1CCCc2ccccc21	n	n	n	n	-2.15	3	n	n
Cc1oc(-c2ccc(Cl)cc2)nc1CN1CCC(C(=O)N2CCN(Cc3ccccc3)CC2)CC1	n	n	n	n	n	n	x	x
CCC(=O)N(CC)c1nc(-c2ccc(OC)cc2)cs1	n	n	n	n	n	46.2	u	-74.7
c1cncc(-c2nnc3sc(-c4ccco4)nn23)c1	n	n	n	n	n	n	x	x
C=C(C)CSc1nnc2n(C)c(=O)c3c4c(sc3n12)CCC4	x	n	n	n	n	3.48	n	u
O=C1C2C3CCCC3=C3CCCC3C2C(=O)N1c1ccc(Cl)cc1 (stereo not given)	n	n	n	x	n	4.2	u	n
CCOC(=O)c1c(C)oc2c1c1c(c3ccccc32)OCN(Cc2ccccn2)C1	x	x	x	n	x	x	x	x
COc1cccc2c1OC1(C)CC2NC(=O)N1c1cccc(C(=O)Nc2ccc3c(c2)OCCO3)c1 (stereo not given)	n	n	n	n	n	7.83	n	u
COc1ccc(CCC(C)NC2C3CC4CC(C3)CC2C4)cc1 (stereo not given)	x	x	x	n	x	x	x	x
CCCCOC(=O)CCc1nc2ccccc2[nH]1	n	n	n	n	n	3.6	n	n
Cc1cccc(S(=O)(=O)C(C#N)c2nc3ccccc3nc2N2CCCC2)c1 (stereo not given)	n	n	n	n	n	6	n	n
CCN(CC)CCCN1C(=O)C(=O)/C(=C(/O)c2ccc3c(c2)CC(C)O3)C1c1cccnc1 (stereo not given)	x	n	n	x	n	n	x	x
SMILES	AP ELISA ortho	Ecoli tolC	WNV protease inh	E coli WT exp	M1 antagonist	M1 ag	M1 agonist conf	M4 agonist ctr
O=C(Nc1ccccc1)Nc1cccc(Cl)c1	x	x	x	n	x	x	x	x
O=C(NCCCO)Nc1ccc2nc(-c3ccco3)c(-c3ccco3)nc2c1	x	x	x	n	x	x	x	x
COc1cc(NC(=O)c2cc3c(C)nc4ccccc4c3o2)cc(OC)c1OC	n	n	n	n	n	3.51	n	n
CCOC(=O)N1CCN(C(=O)CSc2nnc(-c3ccc(C(C)(C)C)cc3)o2)CC1	n	n	n	n	n	6.9	n	n
COC(/C=C/Nc1ccc(Br)cc1)=C(C#N)C#N	x	x	x	n	x	x	x	x
CCOP(=O)(c1ccc(N(C)C)cc1)C(O)c1c(Cl)cccc1Cl (stereo not given)	n	n	n	n	n	8	u	n
COc1ccc(F)cc1CN1CCN(c2cc(C)nc3c4c(C)cc(C)nc4nn23)CC1	n	n	n	n	n	3.53	u	n
COc1ccc(OC)c2[nH]c(=O)c(CCNC(=O)c3ccc(Br)o3)cc12	x	n	n	n	n	n	x	x
O=C(Cn1c(C(=O)NCC2CCCO2)cc2sccc21)c1ccccc1 (stereo not given)	n	n	n	n	n	n	x	x
COc1ccc(-c2nsc3c(SCC(=O)Nc4cc(C)ccc4C)ncnc23)cc1	x	x	x	n	x	x	x	x
O=C(CSc1nnc(CNC(=O)c2cccs2)o1)NCCc1ccccc1	n	n	n	n	n	n	x	x
COc1ccc2nc(SCC(=O)/C(C#N)=C(\C)N)[nH]c2c1	x	x	x	n	x	x	x	x
CN(C)C(=O)CCc1nc(-c2ccc(C(C)(C)C)cc2)no1	n	n	n	n	n	n	x	x
COc1ccc(CNS(=O)(=O)c2cccc(S(=O)(=O)N3CCOCC3)c2)cc1	x	x	x	n	x	x	x	x
CCC(C(=O)OC)n1cnc2c(nnn2-c2ccc(OC)cc2)c1=O (stereo not given)	n	n	n	n	n	4.28	n	n
CCn1c(=O)cc(SCC(=O)N2CCN(c3ccccc3OC)CC2)c2ccccc21	n	n	n	n	n	4.54	u	n
CCOC(=O)Cc1csc(SCC(=O)c2c(N)n(CC(C)C)c(=O)n(C)c2=O)n1	n	n	n	n	-2.9	8.9	n	n
COc1cc2[nH]c(=O)n(CCCCCC(=O)N3CCN(c4ccccc4)CC3)c(=O)c2cc1OC	n	n	x	n	n	2.8	n	n
CN1CCc2c(sc3c2C(=O)NC(c2ccc(-c4cccc(Cl)c4)o2)N3)C1 (stereo not given)	n	n	n	x	n	14	n	n
Cc1cc(C)n(-c2nc3c(c(=O)[nH]c(=O)n3C)n2C(C)C)n1	n	n	n	n	n	n	x	x
